# Assay results from PubChem BioAssay AID489031 (Sanford-Burnham Center for Chemical Genomics, 2010).
# Screen size: about 330,000 compounds; about 1,000 (0.3%) were called active. This is one part of a sample in which actives are shown more often than they occur.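 How the source made its calls: active means activity change at or below -40% at 20 µM; inactive means the rest.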
# Molecular target: Apoptotic protease-activating factor 1 (Homo sapiens) (UniProt O14727)
# Test: enhancers of Apaf-1-driven caspase-3 activation – biochemical, DEVD-Rh110 fluorescence, uHTS, primary screen (AID 489031)
# Details: Apaf-1 apoptosome caspase-3 activation, at 20 µM, stronger effect = lower value
# Procedure, shortened: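 System: Reconstituted apoptosome of Apaf-1, cytochrome c, caspase-9, procaspase-3 | Reagent: dATP, cytochrome c, and (Z-DEVD)2-Rh110 caspase-3 substrate | Times: 30 min compound preincubation and 50 min reaction, both room temperature | Detection: Caspase-3-released Rh110 fluorescence, 540 nm emission, 480 nm excitation | Measure: Caspase-3 activity via Apaf-1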
# Sequence of Apoptotic protease-activating factor 1 (Homo sapiens) (O14727 whole entry, looked up): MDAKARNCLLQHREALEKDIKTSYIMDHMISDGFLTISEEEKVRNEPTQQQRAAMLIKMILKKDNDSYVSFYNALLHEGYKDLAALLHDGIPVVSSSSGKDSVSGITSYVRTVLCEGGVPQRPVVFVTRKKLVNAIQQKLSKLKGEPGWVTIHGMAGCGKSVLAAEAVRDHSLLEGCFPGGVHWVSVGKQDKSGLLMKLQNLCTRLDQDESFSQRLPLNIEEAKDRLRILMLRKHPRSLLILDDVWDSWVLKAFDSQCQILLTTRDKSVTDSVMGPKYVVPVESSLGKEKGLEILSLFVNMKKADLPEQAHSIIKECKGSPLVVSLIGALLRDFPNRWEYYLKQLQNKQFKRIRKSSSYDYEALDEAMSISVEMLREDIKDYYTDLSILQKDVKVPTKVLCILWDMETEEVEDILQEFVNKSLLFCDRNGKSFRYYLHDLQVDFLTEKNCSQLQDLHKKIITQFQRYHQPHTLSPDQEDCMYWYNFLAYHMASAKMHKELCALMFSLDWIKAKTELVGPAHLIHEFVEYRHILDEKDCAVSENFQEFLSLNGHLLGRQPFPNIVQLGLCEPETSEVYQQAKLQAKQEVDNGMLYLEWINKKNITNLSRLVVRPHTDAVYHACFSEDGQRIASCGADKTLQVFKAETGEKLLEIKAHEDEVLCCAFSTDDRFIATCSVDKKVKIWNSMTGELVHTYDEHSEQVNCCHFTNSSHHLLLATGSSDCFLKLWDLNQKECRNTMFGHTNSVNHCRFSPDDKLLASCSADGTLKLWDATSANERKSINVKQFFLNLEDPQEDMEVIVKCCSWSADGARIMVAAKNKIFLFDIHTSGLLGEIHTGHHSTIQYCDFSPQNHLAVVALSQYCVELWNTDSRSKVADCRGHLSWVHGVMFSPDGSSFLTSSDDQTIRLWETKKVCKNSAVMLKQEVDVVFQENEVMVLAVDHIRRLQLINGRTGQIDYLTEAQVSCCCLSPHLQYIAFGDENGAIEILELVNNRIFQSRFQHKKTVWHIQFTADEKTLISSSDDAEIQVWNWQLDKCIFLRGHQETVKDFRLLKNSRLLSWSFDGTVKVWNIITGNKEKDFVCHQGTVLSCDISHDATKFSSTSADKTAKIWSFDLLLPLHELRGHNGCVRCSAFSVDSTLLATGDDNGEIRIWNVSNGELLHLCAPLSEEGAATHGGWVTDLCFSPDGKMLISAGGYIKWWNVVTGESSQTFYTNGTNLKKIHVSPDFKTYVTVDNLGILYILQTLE
row,Compound,"activity change, negative = activation"
1,Cc1c(-c2nn(C)c(=O)c3ccccc23)oc2ccc(F)cc2c1=O,82% (inactive)
2,C#CCOCCOCCOCCNc1nc(N2CCN(C(=O)CCCCCCCCCCNC(=O)[C@H]([C@@H](C)CC)n3cc(CCCCN=C(N)N)nn3)CC2)nc(N2CCN(C(=O)CCCCCCCCCCNC(=O)[C@H](CO)n3cc(CCCSC)nn3)CC2)n1,59.2% (inactive)
3,CCc1nn(CCCN2CCN(c3cccc(Cl)c3)CC2)c(=O)n1CCOc1ccccc1,23.5% (inactive)
4,C=CC1=C(C(=O)O)N2C(=O)[C@@H](NC(=O)/C(=N/OCC(=O)O)c3csc(N)n3)[C@H]2SC1,-112% (active)
5,CCCCCCCCCCOC(=O)Cn1c(COc2cccc(OC)c2)[n+](C)c2ccccc21,65.3% (inactive)
6,Clc1ccc(C2=CSC3=Nc4cccc5cccc(c45)N23)cc1,90% (inactive)
7,CCCCNC(=O)C(C)N(CCN(C)C)C(=O)CCCCCN1C(=O)NC(c2ccc(Cl)cc2)C(C(=O)OCc2ccccc2)=C1C (centres undefined),67.1% (inactive)
8,CCN1C(=O)c2cccc3c(N)ccc1c23,97.1% (inactive)
9,O=[N+]([O-])c1ccc2nc(-c3ccccn3)[nH]c2c1,-143% (active)
10,CC1COc2ccccc2N1C(=O)c1cccnc1Cl (centres undefined),-62.8% (active)
11,O=C1NNC(c2ccccc2)=N/C1=C\c1ccc(Cl)cc1,50.6% (inactive)
12,C#CCOCCOCCOCCNc1nc(N2CCN(C(=O)C([C@@H](C)O)n3cc([C@@H](N)CCCCN)nn3)CC2)nc(N2CCN(C(=O)[C@H](CCCCN)n3cc(CN)nn3)CC2)n1 (some centres undefined),42.2% (inactive)
13,COCC(C)OC(=O)c1c(N)n(CCCN2CCOCC2)c2nc3ccccc3nc12 (centres undefined),50.9% (inactive)
14,CN1CCN(c2ccccc2NC(=O)COc2ccc(C3CCCCC3)cc2)CC1,43.6% (inactive)
15,Cc1cc(C)n(-c2nc(SCC(=O)N3CCCC3)c3c4c(sc3n2)CCCC4)n1,43.6% (inactive)
16,CCC(C)(C)c1ccc(OCC(=O)N(C)C)c(C(C)(C)CC)c1,56.5% (inactive)
17,COc1ccc(C2c3ccc(O)cc3Oc3ncn(CCCO)c(=N)c32)cc1OC (centres undefined),-43.4% (active)
18,COc1ccccc1OCC(=O)Nc1c2c(nn1-c1ccc(F)cc1)CS(=O)(=O)C2,-88% (active)
19,CC(C)c1ccccc1OCC(O)CN(CC(O)COc1cccc2ccccc12)C(C)C (centres undefined),57.3% (inactive)
20,c1ccc(C[C@H]2CNCCN2CCC23CC4CC(CC(C4)C2)C3)cc1,47.5% (inactive)
21,Cc1cc(NC(=O)c2cccc(N3C(=O)CCC3=O)c2)no1,-110% (active)
22,COc1ccc(NC(=O)CN(Cc2ccccc2)S(C)(=O)=O)cc1OC,40.8% (inactive)

row,Compound,"activity change, negative = activation"
1,CC1CC(=S)Nc2ccccc2N1Cc1ccccc1 (centres undefined),41.4% (inactive)
2,O=C(CCc1ccccc1)NNC(=O)c1ccc(Br)cc1,-96.1% (active)
3,O=c1cc(N2CCCCC2)c(-c2ccccc2)nn1Cc1cccc(F)c1,44% (inactive)
4,CCCC(=O)Nc1nc2ccc(NC(=O)c3c(F)c(F)c(OC)c(F)c3F)cc2s1,-393% (active)
5,O=C(CSc1nc2ccccc2c(=O)[nH]1)Nc1nc(-c2ccc(Br)cc2)cs1,-74% (active)
6,C(=N/Nc1cc(N2CCOCC2)nc(N2CCOCC2)n1)/c1ccccc1,76.5% (inactive)
7,Nc1ccc2nn(-c3ccc(Cl)cc3)nc2c1,83.8% (inactive)
8,CCOC(=O)C1CCN(C(=O)c2cccc(S(=O)(=O)N(CC)c3ccccc3)c2)CC1,45.2% (inactive)
9,COCCNC(=O)Nc1ccc2nc(-c3ccco3)c(-c3ccco3)nc2c1,64.8% (inactive)
10,Cc1ccsc1/C=N/NC(=O)Cc1cc(=O)[nH][nH]1,58.3% (inactive)
11,COC(=O)[C@H]1[C@H]2C[C@H]3c4[nH]c5ccccc5c4CCN3C[C@@H]2CC[C@@H]1O,13.4% (inactive)
12,O=C(Nc1cccc(-c2nc3ccccc3[nH]2)c1)c1ccc(C(=O)Nc2cccc(-c3nc4ccccc4[nH]3)c2)cc1,-44% (active)
13,CN(CCOc1ccc(CC2SC(=O)NC2=O)cc1)c1ccccn1 (centres undefined),-0.067% (inactive)
14,O=C(NCc1ccccn1)c1ccc2nc(-c3ccco3)c(-c3ccco3)nc2c1,60.6% (inactive)
15,CCOC(=O)N1CCC(c2cc(=O)n(-c3ccccc3)[nH]2)CC1,86.7% (inactive)
16,CN(C)CCCN(C(=O)c1ccc(S(=O)(=O)N2CCCCCC2)cc1)c1nc2ccc(Br)cc2s1,60.4% (inactive)
17,Nc1cc(C(F)(F)F)ccc1N1CCOCC1,-185% (active)
18,CCc1ccc(CNC(=O)C2CCN(c3nnc(C)c4c(C)n(-c5ccc(C)cc5)nc34)CC2)cc1,42.3% (inactive)
19,C=CCC[C@H](Cc1ccc(F)cc1)C(=O)OC[C@@H](NC(=O)[C@@H](CC=C)CC(=O)N[C@H](CO)Cc1ccccc1)C(C)(C)C,40.6% (inactive)
20,CCCCNC(=O)C(C)N(CCN(C)C)C(=O)CCCN1C(=O)NC(c2ccc(Cl)cc2)C(C(=O)OCc2ccccc2)=C1C (centres undefined),57.1% (inactive)
21,COc1ccc(C2CC(c3ccccc3)Nc3ncnn32)cc1 (centres undefined),-445% (active)
22,CCOC(=O)N1CCC(NC(=O)C(C)n2c3ccccc3c3cnn(C)c(=O)c32)CC1 (centres undefined),44.6% (inactive)

row,Compound,"activity change, negative = activation"
1,N#CC1(C#N)C(C(=O)C23CC4CC(CC(C4)C2)C3)C12CCOCC2 (centres undefined),-214% (active)
2,Cc1nn(CC(=O)Nc2ccc(C#N)cc2)c(C)c1[N+](=O)[O-],-116% (active)
3,CN1CC(=O)N=C1N,3.64% (inactive)
4,CN1CCN(CCCNC(=O)c2ccc(/C=C3\Oc4ccccc4N(Cc4ccc(Cl)cc4)C3=O)cc2)CC1,56.6% (inactive)
5,Clc1ccccc1CSc1nnc(-c2ccco2)c(-c2ccco2)n1,49.9% (inactive)
6,CCn1cc(CN2CCC(C(=O)Nc3cccc(-c4cccc(Cl)c4)c3)CC2)c(C)n1,40.5% (inactive)
7,O=C(O)c1cc(Cl)c(Cl)cc1C(=O)Nc1cccc2ncccc12,80.4% (inactive)
8,O=c1[nH]c2c(c(=O)n1Cc1ccccc1)CCC2,-300% (active)
9,C#CCOCCOCCOCCNc1nc(N2CCN(C(=O)CCCCCCCCCCNC(=O)Cn3cc(CCCCCN)nn3)CC2)nc(N2CCN(C(=O)CCCCCCCCCCNC(=O)[C@H](CO)n3cc(CCCSC)nn3)CC2)n1,60.7% (inactive)
10,O=C(Nc1ccccc1F)c1ccccc1-c1ccccc1,-42.2% (active)
11,CCOc1ccc(N=C2NC(=O)S/C2=C\c2ccc(O)cc2)cc1,-72% (active)
12,CCCCN(CCCC)CCC(O)c1cc2c(Cl)cc(Cl)cc2c2cc(C(F)(F)F)ccc12 (centres undefined),48.9% (inactive)
13,CCOCCc1c(O)nc(SCC(=O)NCc2ccco2)[nH]c1=O,-133% (active)
14,Cc1ccc2c(c1)C1CN(C)CCC1N2S(=O)(=O)c1ccc(Oc2ccc([N+](=O)[O-])cc2)cc1 (centres undefined),59.9% (inactive)
15,Cc1cc2oc3ccc(NCCC4CCCN4C)cc3c(=O)c2cc1C (centres undefined),46.9% (inactive)
16,CC(C)Cn1c(N)c(C(=O)NCc2cccs2)c2nc3ccccc3nc21,63.4% (inactive)
17,O=C(CSc1ccc(-c2ccc(-n3cccn3)cc2)nn1)Nc1ccc([N+](=O)[O-])cc1,-70.1% (active)
18,O=[N+]([O-])c1c(NCCO)cc(Sc2nc3ccccc3s2)c2nonc12,90.7% (inactive)
19,C/C(=N\NC(=O)CNc1cccc2ccccc12)c1ccc(Br)s1,90.2% (inactive)
20,COc1ccc(N(CCC(=O)NCCc2ccccc2)S(=O)(=O)c2ccc(C)cc2C)cc1,54.9% (inactive)
